Laboratory results taken from ChEMBL document CHEMBL1156470, “Inhibition of the activation of multiple serine proteases with a cathepsin C inhibitor requires sustained exposure to prevent pro-enzyme processing” (J Biol Chem, 2007).
The source made the active and inactive calls. The calls are words filed in the database; no cut-off is given here.

Legend:
[1] = target: T1, Neutrophil elastase (Homo sapiens, UniProt P08246); test: Blockade of neutrophil elastase processing in human U937 cells after 7 days by fluorogenic substrate cleavage assay; assay type: cell-based, U-937
T1 sequence (P08246 whole entry): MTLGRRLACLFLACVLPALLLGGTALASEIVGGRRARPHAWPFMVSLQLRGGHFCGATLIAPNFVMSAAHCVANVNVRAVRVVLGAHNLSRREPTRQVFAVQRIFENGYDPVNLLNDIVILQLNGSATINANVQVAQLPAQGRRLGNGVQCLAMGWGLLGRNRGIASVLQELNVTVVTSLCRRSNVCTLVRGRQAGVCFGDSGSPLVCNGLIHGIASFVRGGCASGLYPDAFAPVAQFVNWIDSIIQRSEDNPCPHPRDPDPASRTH
Summary of the method: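 U937 seeded at 1×10^5 cells/ml with vehicle or inhibitor, passaged and diluted 10-fold into fresh medium with compound on days 3 and 5, harvested day 7. Cells washed and lysed in 20 mM Tris pH 7.5, 100 mM NaCl, 0.2% NP-40. NE rate measured with 400 μM MeOSuc-AAPV-AMC (ex 370/em 450 nm, 10 min). % inhibition vs vehicle, four wells per point.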

[2] = target: T2, Neutrophil elastase (Homo sapiens) (UniProt P08246); details: U-937, 1 uM
T2 sequence (whole entry): T1 sequence (P08246 whole entry)

[3] = target: T3, Cathepsin G (Mus musculus, UniProt P28293); test: Inhibition of cathepsin G activation in beta-estradiol differentiated mouse EcoM-G cells after 24 hrs; assay type: cell-based
T3 sequence (P28293 whole entry): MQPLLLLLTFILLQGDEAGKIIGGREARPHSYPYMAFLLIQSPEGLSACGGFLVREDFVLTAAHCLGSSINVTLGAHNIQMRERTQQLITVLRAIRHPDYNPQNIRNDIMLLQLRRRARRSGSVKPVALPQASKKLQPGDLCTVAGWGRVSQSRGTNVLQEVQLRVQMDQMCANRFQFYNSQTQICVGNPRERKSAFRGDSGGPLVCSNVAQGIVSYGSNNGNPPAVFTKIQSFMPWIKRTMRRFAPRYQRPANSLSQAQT
Summary of the method: (§1)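 EcoM-G cells (cultures <3 months old) washed and seeded at 0.5×10^6 cells/ml without β-estradiol. After 24 h, compound added in Me₂SO (final 0.5%), then cells differentiated a further 24 h, harvested and lysed. NE assayed with 400 μM MeOSuc-AAPV-AMC, CG with 1 mM Suc-AAPF-pNA (405 nm, 5 min), Pr-3 with 10 μM internally quenched substrate (ex 328/em 393 nm), all from the same lysates. IC50 from four-parameter Hill fit.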

[4] = target: T4, Cathepsin G (Homo sapiens, UniProt P08311); test: Blockade of cathepsin G processing in human U937 cells by densitometry; assay type: cell-based, U-937
T4 sequence (P08311 whole entry): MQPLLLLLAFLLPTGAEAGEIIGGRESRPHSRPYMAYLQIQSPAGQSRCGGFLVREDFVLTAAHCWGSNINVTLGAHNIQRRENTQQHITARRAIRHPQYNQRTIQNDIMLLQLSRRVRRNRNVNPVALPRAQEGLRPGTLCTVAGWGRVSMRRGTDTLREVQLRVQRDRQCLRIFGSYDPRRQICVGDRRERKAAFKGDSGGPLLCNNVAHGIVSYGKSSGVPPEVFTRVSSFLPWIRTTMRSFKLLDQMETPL
Summary of the method: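 U937 cells washed, plated at 2×10^6 cells/ml in methionine/glutamine-free RPMI, inhibitor or 0.5% Me₂SO added during 30 min starvation, pulsed with [³⁵S]methionine (10 μCi/ml) 30 min, re-seeded in complete medium with inhibitor and chased 3 h. Lysates bound to aprotinin-agarose 1 h at room temperature, SDS-PAGE and fluorography. CG band quantitated by densitometry as % inhibition vs vehicle.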

[5] = target: T5, Neutrophil elastase (Mus musculus) (UniProt Q3UP87); details: EcoM-G, 1 uM
T5 sequence (whole entry): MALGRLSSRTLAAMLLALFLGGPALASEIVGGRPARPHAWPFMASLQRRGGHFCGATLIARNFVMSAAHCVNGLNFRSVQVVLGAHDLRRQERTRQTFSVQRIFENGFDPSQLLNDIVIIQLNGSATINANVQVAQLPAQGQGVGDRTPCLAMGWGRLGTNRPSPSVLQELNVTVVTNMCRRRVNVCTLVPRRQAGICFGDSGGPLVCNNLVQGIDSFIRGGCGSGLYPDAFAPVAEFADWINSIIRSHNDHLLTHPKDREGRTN

[6] = target: T6, Cathepsin G (Mus musculus) (UniProt P28293); test: Inhibition of cathepsin G activity in beta-estradiol differentiated mouse EcoM-G cells at 10 uM after 3 days in the absence of estradiol; assay type: cell-based
T6 sequence (whole entry): T3 sequence (P28293 whole entry)
Summary of the method: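 EcoM-G cells seeded without β-estradiol to differentiate. 10 μM compound or vehicle added 24 h after estrogen removal, and aliquots taken over time up to 3 days. CG activity in extracts measured with 1 mM Suc-Ala-Ala-Pro-Phe-pNA, absorbance at 405 nm over 5 min, in 100 mM Tris pH 7.5, 1 M NaCl.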

[7] = target: Cathepsin B (Homo sapiens, UniProt P07858); test: Inhibition of human recombinant cathepsin B after 10 mins
[8] = target: T4, Cathepsin G; test: Inhibition of cathepsin G in human U937 cells; assay type: cell-based, U-937
[9] = target: T7, Myeloblastin (Mus musculus, UniProt Q61096); test: Inhibition of proteinase-3 activation in beta-estradiol differentiated mouse EcoM-G cells after 24 hrs; assay type: cell-based; summary of the method: as §1
T7 sequence (Q61096 whole entry): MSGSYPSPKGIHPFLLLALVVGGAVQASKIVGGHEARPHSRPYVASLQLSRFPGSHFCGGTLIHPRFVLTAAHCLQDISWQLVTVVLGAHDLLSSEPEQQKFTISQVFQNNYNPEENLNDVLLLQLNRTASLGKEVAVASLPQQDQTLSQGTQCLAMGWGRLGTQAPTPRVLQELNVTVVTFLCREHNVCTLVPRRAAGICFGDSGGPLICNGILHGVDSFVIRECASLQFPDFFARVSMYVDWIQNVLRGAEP

[10] = target: Procathepsin L (Homo sapiens, UniProt P07711); test: Inhibition of human recombinant cathepsin L after 10 mins
Chain of Procathepsin L (P07711 whole entry): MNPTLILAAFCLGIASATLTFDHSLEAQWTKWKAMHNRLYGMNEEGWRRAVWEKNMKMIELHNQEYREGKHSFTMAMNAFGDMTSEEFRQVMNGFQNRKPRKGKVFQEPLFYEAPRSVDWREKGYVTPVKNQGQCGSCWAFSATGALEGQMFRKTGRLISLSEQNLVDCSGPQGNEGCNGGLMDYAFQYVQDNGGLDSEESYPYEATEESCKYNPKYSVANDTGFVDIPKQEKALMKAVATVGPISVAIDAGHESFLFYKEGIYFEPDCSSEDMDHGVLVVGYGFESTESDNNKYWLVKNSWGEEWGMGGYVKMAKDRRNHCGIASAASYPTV

[11] = target: T5, Neutrophil elastase (Mus musculus); details: EcoM-G, 1 uM; remark: listed apart in the source
[12] = target: T8, Myeloblastin (Homo sapiens, UniProt P24158); test: Inhibition of proteinase-3 in human U937 cells; assay type: cell-based, U-937
T8 sequence (P24158 whole entry): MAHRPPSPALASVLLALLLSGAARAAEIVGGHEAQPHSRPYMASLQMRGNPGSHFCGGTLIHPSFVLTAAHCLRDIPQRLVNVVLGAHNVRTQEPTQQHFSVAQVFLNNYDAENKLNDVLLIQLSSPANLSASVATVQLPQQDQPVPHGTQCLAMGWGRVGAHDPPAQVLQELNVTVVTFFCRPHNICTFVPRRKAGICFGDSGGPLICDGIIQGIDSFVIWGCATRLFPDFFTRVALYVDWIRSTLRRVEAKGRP

## N#C[C@@]1(NC(=O)[C@@H](N)Cc2cccs2)C[C@@H]1c1ccccc1.O=C(O)C(F)(F)F
[1]
  IC50: 220 nM
[2]
  inhibition: > 90%
[3]
  IC50: 480 nM
[4]
  IC50: 150 nM
[5]
  inhibition: 80%
[6]
  Activity: Active
[7]
  IC50: > 50000 nM
[8]
  IC50: > 50000 nM
[9]
  IC50: 140 nM
[10]
  IC50: 5400 nM
[11]
  inhibition: > 90%
[12]
  IC50: > 50000 nM
